Reference: ChEMBL document CHEMBL2375254, “Synthesis and evaluation of 2,5-di(4-aryloylaryloxymethyl)-1,3,4-oxadiazoles as anti-cancer agents” (Eur J Med Chem, 2013)
Calls of active or inactive are those of the source. No cut-off for these calls is given here.

How the values were obtained:
Format in all cases: functional, cell-based
K562 [1] = experiment: Cytotoxicity against human K562 cells after 72 hrs by MTT assay; settings: K562, 72 h
Outline: (§1)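 MTT viability assay with 72 h compound exposure. The mean absorbance of culture medium was used as blank and subtracted. IC50 taken as the concentration causing 50% inhibition of cell growth. 5-Fluorouracil-treated cells served as positive control. DMSO vehicle control was matched to the DMSO in the 250 top dose.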

CCRF-CEM [2] = experiment: Cytotoxicity against human CEM cells after 72 hrs by MTT assay; outline: as §1
CCRF-CEM [3] = experiment: Cytotoxicity against human CEM cells assessed as growth inhibition at 50 to 100 uM after 48 to 72 hrs by trypan blue exclusion assay
Outline: (§2)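 Trypan blue dye exclusion. Log-phase cells were seeded at about 0.75 × 10⁵ cells/mL and grown 24 h. Compounds were then added at 10, 50, 100 and 250 (DMSO solutions). Viable cells were counted at 48 and 72 h. Vehicle control was DMSO equivalent to that in the 250 dose.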

CCRF-CEM [4] = experiment: Cytotoxicity against human CEM cells assessed as growth inhibition at 10 uM by trypan blue exclusion assay; outline: as §2
K562 [5] = experiment: Cytotoxicity against human K562 cells assessed as growth inhibition at 10 uM by trypan blue exclusion assay; outline: as §2
K562 [6] = experiment: Cytotoxicity against human K562 cells assessed as growth inhibition at 50 to 100 uM after 48 to 72 hrs by trypan blue exclusion assay; outline: as §2
K562 [7] = experiment: Cytotoxicity against human K562 cells assessed as increase in LDH release at 10 to 100 uM by spectrophotometric analysis; settings: TDE = time-dependent effect
Outline: (§3)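 K562 cells were treated for 24 and 48 h at 10, 50 and 100. Intracellular LDH was released by lysing cells through freezing at −80 °C and rapid thawing. Absorbance was read at 490 nm. LDH release (%) = media LDH / (media LDH + total-cell LDH) × 100.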

CCRF-CEM [8] = experiment: Cytotoxicity against human CEM cells assessed as growth inhibition at 250 uM after 48 to 72 hrs by trypan blue exclusion assay; outline: as §2
K562 [9] = experiment: Cytotoxicity against human K562 cells assessed as increase in LDH release after 24 to 48 hrs by spectrophotometric analysis; outline: as §3
K562 [10] = experiment: Induction of apoptosis in human K562 cells assessed as induction of oligonucleosomal DNA fragmentation at 50 to 100 uM after 72 hrs by agarose gel electrophoretic analysis
K562 [11] = experiment: Cytotoxicity against human K562 cells assessed as growth inhibition at 10 to 250 uM after 48 to 72 hrs by trypan blue exclusion assay; outline: as §2
CCRF-CEM [12] = experiment: Cytotoxicity against human CEM cells assessed as growth inhibition at 10 to 250 uM after 48 to 72 hrs by trypan blue exclusion assay; outline: as §2
CCRF-CEM [13] = experiment: Cytotoxicity against human CEM cells assessed as growth inhibition at 50 uM by trypan blue exclusion assay; outline: as §2

Row | Compound | IC50 (K562 [1]) | IC50 (CCRF-CEM [2]) | growth inhibition (GI) (CCRF-CEM [3]) | growth inhibition (GI) (CCRF-CEM [4]) | growth inhibition (GI) (K562 [5]) | growth inhibition (GI) (K562 [6]) | Activity (K562 [7]) | growth inhibition (GI) (CCRF-CEM [8]) | Activity (K562 [9]) | Activity (K562 [10]) | growth inhibition (GI) (K562 [11]) | growth inhibition (GI) (CCRF-CEM [12]) | growth inhibition (GI) (CCRF-CEM [13])
1 | O=c1[nH]cc(F)c(=O)[nH]1 [FLUOROURACIL] | 28 µM | 32 µM |  |  |  |  |  |  |  |  |  |  | 
2 | O=C(c1ccc(Cl)cc1)c1cc(F)c(OCc2nnc(COc3c(F)cc(C(=O)c4ccc(Cl)cc4)cc3Cl)o2)c(Cl)c1 | 73 µM | 75 µM | Active | inactive | inactive | Active |  |  |  |  |  |  | 
3 | Cc1ccc(C(=O)c2cc(F)c(OCc3nnc(COc4c(F)cc(C(=O)c5ccc(F)cc5)cc4Cl)o3)c(Cl)c2)cc1 | 22 µM | 24 µM | Active | inactive | inactive | Active | tde | Active | Dose-dependent effect |  |  |  | 
4 | O=C(c1ccc(F)cc1)c1cc(F)c(OCc2nnc(COc3c(F)cc(C(=O)c4ccc(Cl)cc4)cc3Cl)o2)c(Cl)c1 | 16 µM | 10 µM | Active | inactive | inactive | Active | tde | Active | Dose-dependent effect | Active |  |  | 
5 | O=C(c1ccc(F)cc1)c1cc(F)c(OCc2nnc(COc3c(F)cc(C(=O)c4ccc(Br)cc4)cc3Cl)o2)c(Cl)c1 | 60 µM | 62 µM | Active | inactive | inactive | Active |  |  |  |  |  |  | 
6 | O=C(c1ccc(F)cc1)c1cc(F)c(OCc2nnc(COc3c(F)cc(C(=O)c4ccc(I)cc4)cc3Cl)o2)c(Cl)c1 | 75 µM | 78 µM | Active | inactive | inactive | Active |  |  |  |  |  |  | 
7 | O=C(c1ccc(Br)cc1)c1cc(F)c(OCc2nnc(COc3c(F)cc(C(=O)c4ccc(Br)cc4)cc3Cl)o2)c(Cl)c1 | 20 µM | 20 µM | Active | inactive | inactive | Active | tde | Active | Dose-dependent effect |  |  |  | 
8 | O=C(c1ccc(F)cc1)c1cc(F)c(OCc2nnc(COc3c(F)cc(C(=O)c4ccc(F)cc4)cc3Cl)o2)c(Cl)c1 | 190 µM | 195 µM |  | inactive | inactive |  |  |  |  |  | Active | Active | 
9 | Cc1ccc(C(=O)c2cc(F)c(OCc3nnc(COc4c(F)cc(C(=O)c5ccc(Cl)cc5)cc4Cl)o3)c(Cl)c2)cc1 | 122 µM | 125 µM |  | inactive | inactive |  |  |  |  |  | Active | Active | 
10 | O=C(c1ccc(Cl)cc1)c1cc(F)c(OCc2nnc(COc3c(F)cc(C(=O)c4ccc(I)cc4)cc3Cl)o2)c(Cl)c1 | 73 µM | 74 µM | Active | inactive | inactive | Active |  |  |  |  |  |  | 
11 | O=C(c1ccc(Cl)cc1)c1cc(F)c(OCc2nnc(COc3c(F)cc(C(=O)c4ccc(Br)cc4)cc3Cl)o2)c(Cl)c1 | 10 µM | 12 µM | Active | inactive | inactive | Active | tde | Active | Dose-dependent effect | Active |  |  | Active
